# Screens deposited in PubChem BioAssay by Broad Institute.
# Xi reactivation – X-chromosome reactivation activator; hit rate 0.055% among 360,000; activation, % at 7.58 µM; XiGFP mouse fibroblasts, % GFP-positive cells imaging, 3 d; cells co-treated with 5-aza-dC sensitizer; scaled so ellipticine positive control = 100%;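 active means mean normalized replicate activation at least 10% and every replicate at or above 10%; inconclusive means only one of the two criteria met; inactive means mean below 10% and not all replicates reach 10%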;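 further: 0% = median of on-plate neutral control wells and 100% = ellipticine 6 µM median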
#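 Assay system – SV40-immortalized XiGFP fibroblast cells, line 68-5-11 · Buffer or medium – DMEM supplemented with 5-aza-dC as sensitizing agent · Dosing – one concentration, pinned · Benchmarks – positive control ellipticine, 6 µM final · Times – 3 days compound exposure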
# DENV2 CPE – protects cells from dengue virus 2 cytopathic effect; hit rate 1.7% among 350,000; DENV2-infected cells, cytopathic effect rescue, plate reader; AID 651640; CPE inhibition, % at 9.99 µM; in the data active means CPE inhibition above about 20%, passing the limit was not always enough; inconclusive means no clear call, values can overlap the other calls; tested in BHK-21 cells;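 further: 0% = median of neutral control wells and 100% = median of positive control wells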
# PglD DTNB – PglD (C. jejuni) enzyme inhibition; purified PglD enzyme, DTNB colorimetric CoA detection; inhibition, % at 12.5 µM; hit rate 0.098% among 360,000; AID 602405; in the data active means inhibition above about 16%, passing the limit was not always enough; inconclusive means no clear call, values can overlap the other calls
# E-sel inducer – induces E-selectin expression in human endothelial cells; hit rate 0.37% among 260,000; HUVEC E-selectin immunofluorescence imaging; normalized: neutral wells 0, TNF-alpha wells 100; activation, % at 7.58 µM; AID 686992;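 active means mean E-selectin-positive cell signal at least 10% of the positive control, reached in at least 60% of replicates, without over 20% cell loss; inconclusive means no rule given, readout overlaps actives, possibly toxicity-flagged; inactive means the rest, including those meeting only one limit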
# Target sequence (P16581 whole entry, looked up): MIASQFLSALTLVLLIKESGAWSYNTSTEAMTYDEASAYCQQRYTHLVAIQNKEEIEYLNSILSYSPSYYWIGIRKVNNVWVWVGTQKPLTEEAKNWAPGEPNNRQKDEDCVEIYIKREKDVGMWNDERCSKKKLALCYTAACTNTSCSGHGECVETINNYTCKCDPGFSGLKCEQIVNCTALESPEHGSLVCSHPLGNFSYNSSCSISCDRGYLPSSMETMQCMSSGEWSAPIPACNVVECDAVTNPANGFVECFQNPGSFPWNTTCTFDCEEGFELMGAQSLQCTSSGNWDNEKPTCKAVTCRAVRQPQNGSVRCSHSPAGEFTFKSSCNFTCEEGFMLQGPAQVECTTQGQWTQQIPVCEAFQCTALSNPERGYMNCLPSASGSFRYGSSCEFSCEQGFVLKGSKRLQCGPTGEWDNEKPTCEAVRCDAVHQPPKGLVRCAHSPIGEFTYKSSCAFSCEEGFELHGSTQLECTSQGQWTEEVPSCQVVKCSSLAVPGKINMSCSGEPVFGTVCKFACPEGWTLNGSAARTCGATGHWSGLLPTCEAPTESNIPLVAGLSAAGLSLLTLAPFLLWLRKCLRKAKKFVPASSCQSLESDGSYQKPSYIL
#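 Test system: HUVEC; input: 3,000 HUVEC/well; measured by: immunofluorescence imaging; read-out: % PE-positive cells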
# C2C12 statin – suppressors of simvastatin-induced myotoxicity in C2C12 myotubes; rescue of ATP level, % at 7.49 µM; hit rate 0.78% among 330,000; AID 602340; ATP luminescence, 48 h; scaled: DMSO 0, geranylgeraniol control 100;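 active means mean ATP rescue above about 67%, or every replicate alone reaching that limit, limit read from the data, passing the limit was not always enough; inconclusive means no clear call, values can overlap the other calls; inactive means mean under the limit and some replicate under it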;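 further: myotubes were challenged with 10 µM simvastatin during compound exposure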
# FGF22 binding – shifts melting point of recombinant human FGF22; activity (Tm shift, normalised), % at 9.99 µM; recombinant FGF22 thermal shift, SYPRO orange fluorescence; percent of sucrose octasulfate shift, DMSO zero; Q9HCT0; hit rate 1.5% among 340,000;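 active means mean Tm shift, scaled 0 neutral to 100 positive control, at about 1.3% or above, every replicate too, limit read from the data; inconclusive means no clear call, values can overlap the other calls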
# Starred values were filed as active, the others as inactive; ? = inconclusive; . = not tested or not shown; ! = a repeat was not active. Most compounds without a hit are left out; they make up all but 3.3% or so of the library.
SMILES,Xi reactivation,DENV2 CPE,PglD DTNB,E-sel inducer,C2C12 statin,FGF22 binding
O=C(NCc1ccccc1)C1CCN(S(=O)(=O)N2CCOCC2)CC1,.,.,-0.7,.,16.3,.
CCCNC(=O)N1C[C@@H](O)COC[C@H]2O[C@H](CC(=O)N3CCOCC3)CC[C@@H]21,-0.1,-8.9,1.3,0.0,0.1,0.0
Cc1ccc(S(=O)(=O)N2CCN(C(=O)c3ccco3)CC2)cc1,-0.1,9.1,2.1,.,8.2,-0.2
CC(Cc1ccccc1)C(=O)NCc1ccncc1 (configuration not stated),0.0,.,2.2,0.0,-5.0,0.1
Cc1noc(C)c1NC(=O)N(C)C[C@@H]1OCCCC[C@@H](C)Oc2ccc(NC(=O)NC3CCCCC3)cc2C(=O)N([C@@H](C)CO)C[C@H]1C,0.3,75.8*,5.0,.,.,.
O=c1[nH]nc(Cc2ccc(Cl)cc2)c2ccccc12,.,.,0.4,.,19.7,.
CC1(c2nnnn2Cc2ccccc2)CCC(=O)N1CCCN1CCOCC1 (configuration not stated),0.2,19.5,.,6.6,.,-0.3
CCOc1ccc(C(=O)Nc2ccc(CN3CCOCC3)cc2)cc1Br,0.0,37.1*,-3.9,.,-9.4,-0.3
C[C@H](CO)N1C[C@H](C)[C@H](CN(C)Cc2ccc(C(=O)O)cc2)Oc2c(NC(=O)Nc3ccccc3)cccc2C1=O,-0.7,9.6,0.7,-0.2,0.2,0.0
CN(C)C(=O)C[C@@H]1C=C[C@@H](NC(=O)C2CC2)[C@@H](CO)O1,0.2,-5.6,-0.9,-0.1,2.5,0.2
CN1CCN(C(=O)C[C@@H]2CC[C@H]3[C@@H](COC[C@H](O)CN3C(=O)C3CC3)O2)CC1,0.1,5.5,0.4,0.1,5.8,0.2
COc1ccc(NC(=O)NCc2ccco2)c(OC)c1,0.0,-1.9,.,.,.,0.2
O=C(c1ccc(N2CCN(C(=O)c3ccccc3)CC2)cc1)c1cccc(F)c1,0.2,65.2*,-1.9,.,16.5,-0.3
CCC(=O)N1CCC2(CC1)CN(C(=O)CN1CCOCC1)[C@H](CO)c1[nH]c3cc(OC)ccc3c12,0.1,40.3*,.,0.0,.,0.0
Cc1noc(C)c1S(=O)(=O)Nc1ccc2c(c1)C(=O)N([C@@H](C)CO)C[C@@H](C)[C@@H](CN(C)C(=O)Nc1ccc(C(F)(F)F)cc1)O2,0.0,-0.1,2.1,-2.5,.,-0.5
N#C[C@@H]1[C@@H](c2ccccc2C2=CCCCC2)[C@@H](CO)N1C(=O)CN1CCOCC1,0.0,30.3*,.,0.1,.,-0.4
COc1ccccc1CNc1nc(S(=O)(=O)c2ccccc2)c(Cl)s1,1.3,.,0.8,-0.2,.,.
COC(=O)c1ccccc1NC(=O)COC(=O)[C@H](C)NC(N)=O,0.0,0.8,1.3,0.0,-13.2,43.5*
NC12CC3CC(C1)CC(CO)(C3)O2,.,.,.,.,110.9*,.
CCC(=O)NC[C@@H]1[C@H](c2ccc(C3=CCCC3)cc2)[C@H](CO)N1C(=O)C1CC1,0.0,-12.3,-0.4,0.0,-19.6,.
Cc1cccc(C(=O)OCC(=O)NCc2ccc(Cl)cc2)c1,0.1,29.3*,-2.7,1.0,11.5,-0.1
CC=Cc1ccc2n(c1=O)C[C@@H]1[C@@H](CO)[C@H](C(=O)N3CCOCC3)N(Cc3ccccc3)[C@H]21 (mixture of isomers),0.0,-3.9,-0.3,1.2,-1.2,-0.4
COc1ccc(S(=O)(=O)Cc2ccc(C(=O)NC3CCC(C)CC3)o2)cc1 (configuration not stated),0.1,-1.5,-3.5,-0.2,-7.7,0.4
CN(C)CC(=O)Nc1ccc2c(c1)[C@H]1C[C@@H](CC(=O)N3CCOCC3)O[C@@H](CO)[C@H]1O2,0.1,12.0,3.4,0.0,3.3,-0.1
C[C@@H]1CN([C@@H](C)CO)C(=O)c2cc(NS(=O)(=O)c3ccc(Cl)cc3)ccc2O[C@@H](C)CCCCO[C@H]1CN(C)S(=O)(=O)c1cn(C)cn1,0.0,0.6,0.1,.,.,1.4*
SMILES,Xi reactivation,DENV2 CPE,PglD DTNB,E-sel inducer,C2C12 statin,FGF22 binding
COc1cccc(C#Cc2cnc3c(c2)C(=O)N([C@@H](C)CO)C[C@@H](C)[C@@H](CN(C)C(=O)C2CCC2)O3)c1,-0.9,24.9*,2.0,-0.7,25.7,-0.2
OC(c1ccccc1)(c1ccccc1)C1CCN(CCCOc2cccc(F)c2)CC1,-0.1,56.4*,.,-0.2,.,-0.1
C[C@H]1CN([C@@H](C)CO)C(=O)c2cc(N(C)C)ccc2O[C@H]1CN(C)S(=O)(=O)c1cn(C)cn1,-0.7,9.8,-1.8,415.2*,8.7,-0.7
C/C=C/c1ccc([C@H]2[C@@H](CO)N(C(=O)CC)C23CN(S(=O)(=O)CC)C3)cc1,0.0,-0.2,.,-0.1,.,-0.2
O=C(NCc1cccnc1)Nc1cccc(NC(=O)NCc2cccnc2)c1,.,.,-0.3,.,-7.9,.
COc1cccc(C#Cc2cnc3c(c2)C(=O)N([C@H](C)CO)C[C@@H](C)[C@H](CN(C)C(=O)C2CCC2)O3)c1,-0.4,20.1*,-0.7,0.9,-26.6,-0.2
Cc1ccc(S(=O)(=O)N/N=C/c2cc([N+](=O)[O-])ccc2O)cc1[N+](=O)[O-],0.0,5.0,.,.,.,43.6*
Cc1ccc(S(=O)(=O)Nc2cccc3c2O[C@@H](CN(C)Cc2ccc(Cl)c(Cl)c2)[C@@H](C)CN([C@H](C)CO)C3=O)cc1,-0.8,.,.,-0.7,-37.1,.
CC1CC(=O)C(C2c3ccccc3CCN2C(=O)CCl)C(=O)C1 (configuration not stated),0.0,5.8,.,.,.,44.1*
C[C@@H]1CCCCO[C@@H](CN(C)C(=O)Nc2cccc3ccccc23)[C@H](C)CN([C@H](C)CO)C(=O)c2cc(NS(=O)(=O)c3ccc(Cl)cc3)ccc2O1,0.0,-3.6,3.8,.,86.7*,2.1*
Cc1ccc(S(=O)(=O)N(C)C[C@H]2OCCCC[C@@H](C)Oc3ccc(NC(=O)NC(C)C)cc3C(=O)N([C@@H](C)CO)C[C@H]2C)cc1,0.1,12.5,0.0,0.0,.,.
CC(C)Oc1ccc(C(CC(=O)O)n2cnnn2)cc1 (configuration not stated),0.0,4.5,-3.0,.,.,43.1*
COc1ccc(NC(=O)N(C)C[C@H]2Oc3ncc(C#CCC(C)C)cc3C(=O)N([C@H](C)CO)C[C@@H]2C)cc1,-0.8,8.9,3.5,1.0,42.1,-0.2
c1ccc(CNC23CC4CC(CC(C4)C2)C3)nc1,0.3,1.3,.,3.1,.,43.0*
COc1ccccc1NC(=O)N[C@@H]1CC[C@@H](CCNS(=O)(=O)c2ccc(Cl)cc2)O[C@@H]1CO,1.0,-11.8,6.7,0.2,-1.5,0.3
COc1cc(N)c(Cl)cc1NC(=O)c1ccccc1,.,.,-1.4,.,4.1,.
COc1ccc(C/C(C)=N/NC(=O)c2ccc(C)cc2C)cc1,0.1,11.1,-2.7,.,-0.6,44.0*
C[C@H](CO)N1C[C@H](C)[C@H](CN(C)Cc2ccncc2)Oc2ccc(NC(=O)CCC(F)(F)F)cc2CC1=O,0.0,-0.3,5.8,314.2*,-8.3,0.1
